Data as given in ChEMBL document CHEMBL3244365, “Synthesis of potential hypolipidemic agents. Reaction of substituted phenyl 2,3-epoxypropyl ethers with adenine, uracil, and thymine” (J Med Chem, 1978).
Values belong to the compound of their own block, whether it stands above or below them. Active and inactive are the calls of the source. The calls are words filed in the database; no cut-off is given here.

What was measured:
Rattus norvegicus [1] = test: Hypolipidemic activity in Sprague-Dawley rat assessed as decrease in serum cholesterol at 10 mg/kg/day, po after 22 to 24 hrs by Liebermann-Burchard reaction (reference value: 100 +/- 8%); assay type: functional
In short: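 Male Sprague-Dawley rats were kept on rodent chow with water ad libitum. Compounds were suspended and homogenized in 1% CMC-water and given by oral intubation once daily at 11:00 a.m., with doses based on weekly body weights. Tail-vein blood was taken 22-24 h after dosing into nonheparinized microcapillary tubes and centrifuged 3 min. Serum cholesterol (mg %) was measured on duplicate 30-μl non-hemolyzed samples by a modified Liebermann-Burchard reaction.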

Rattus norvegicus [2] = test: Hypolipidemic activity in Sprague-Dawley rat assessed as decrease in serum triglyceride at 50 mg/kg, po qd for 1 week (reference value: 100 +/- 5.3%); assay type: functional; conditions: 168 h
Rattus norvegicus [3] = test: Hypolipidemic activity in Sprague-Dawley rat assessed as inhibition of incorporation of [1,3-14C]glycerol in liver triglyceride at 50 mg/kg, po qd for 1 week (reference value: 100 +/- 8.4%); values are per cent of control; conditions: 168 h
Rattus norvegicus [4] = organism: Rattus norvegicus; test: Inhibition of rat phosphatidate phosphohydrolase in liver microsomes assessed as reduction in enzyme activity at 2 mmol
Rattus norvegicus [5] = test: Toxicity in Sprague-Dawley rat assessed as change in food intake at 10 to 100 mg/kg, po; assay type: organism-based; set-up: dose 10-100 mg/kg, route oral; conditions: in vivo
In short: (§1)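 Male Sprague-Dawley rats received 10-100 mg/kg orally once daily for 7 days as a 1% CMC-water suspension. Body weight gain, food intake and deaths were monitored.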

Liver microsome = test: Hypolipidemic activity in rat liver microsomes assessed as inhibition of incorporation of [1,3-14C]glycerol 3-phosphate ino neutral lipid at 0.5 to 5 mM; assay type: functional
In short: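 Rat liver microsomes were incubated with sn-[1,3-14C]glycerol 3-phosphate in the presence of ATP, palmitate, CoA and Mg2+. Label incorporated into neutral lipid (diglyceride + triglyceride) was measured, and phosphatidic acid accumulation was also followed.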

Rattus norvegicus [6] = test: Hypolipidemic activity in Sprague-Dawley rat assessed as decrease in serum triglyceride at 100 mg/kg, po qd for 1 week (reference value: 100 +/- 5.3%); assay type: functional; conditions: 168 h
Rattus norvegicus [7] = test: Hypolipidemic activity in Sprague-Dawley rat assessed as incorporation of [1,3-14C]glycerol in liver phospholipid at 10 mg/kg, po qd for 1 week (reference value: 100 +/- 8.3%); conditions: 168 h
Rattus norvegicus [8] = test: Hypolipidemic activity in Sprague-Dawley rat assessed as inhibition of incorporation of [1,3-14C]glycerol in liver triglyceride at 10 mg/kg, po qd for 1 week (reference value: 100 +/- 8.4%); values are per cent of control; conditions: 168 h
Rattus norvegicus [9] = test: Hypolipidemic activity in Sprague-Dawley rat assessed as change in liver triglyceride at 50 mg/kg, po qd for 1 week (reference value: 100 +/- 8.4%); conditions: 168 h
Rattus norvegicus [10] = test: Toxicity in Sprague-Dawley rat assessed as change in body weight at 10 to 100 mg/kg, po; assay type: organism-based; set-up: dose 10-100 mg/kg, route oral; conditions: in vivo; in short: as §1
Rattus norvegicus [11] = test: Hypolipidemic activity in Sprague-Dawley rat assessed as decrease in liver triglyceride at 10 mg/kg, po qd for 1 week (reference value: 100 +/- 8.4%); assay type: functional; conditions: 168 h
Rattus norvegicus [12] = test: Hypolipidemic activity in Sprague-Dawley rat assessed as incorporation of [1,3-14C]glycerol in liver phospholipid at 100 mg/kg, po qd for 1 week (reference value: 100 +/- 8.3%); conditions: 168 h
Rattus norvegicus [13] = test: Hypolipidemic activity in Sprague-Dawley rat assessed as decrease in serum triglyceride at 10 mg/kg, po qd for 1 week (reference value: 100 +/- 5.3%); assay type: functional; conditions: 168 h
Rattus norvegicus [14] = test: Hypolipidemic activity in Sprague-Dawley rat assessed as inhibition of incorporation of [1,3-14C]glycerol in liver phospholipid at 50 mg/kg, po qd for 1 week (reference value: 100 +/- 8.3%); values are per cent of control; conditions: 168 h
Rattus norvegicus [15] = test: Hypolipidemic activity in Sprague-Dawley rat assessed as inhibition of incorporation of [1,3-14C]glycerol in liver triglyceride at 100 mg/kg, po qd for 1 week (reference value: 100 +/- 8.4%); values are per cent of control; conditions: 168 h
Rattus norvegicus [16] = test: Hypolipidemic activity in Sprague-Dawley rat assessed as liver triglyceride level at 100 mg/kg, po qd for 1 week (reference value: 100 +/- 8.4%); conditions: 168 h

Structure (SMILES): Nc1ncnc2c1ncn2CC(O)COc1ccc(Br)cc1 (stereo unspecified)
- level, % of control at 10 mg/kg/day (Rattus norvegicus [1]): 96%

Structure (SMILES): Cc1ccc(OCC(O)Cn2cc(C)c(=O)[nH]c2=O)cc1 (stereo unspecified)
- level, % of control at 10 mg/kg/day (Rattus norvegicus [1]): 99%

Structure (SMILES): COc1ccc(OCC(O)Cn2cnc3c(N)ncnc32)cc1 (stereo unspecified)
- level, % of control at 10 mg/kg/day (Rattus norvegicus [1]): 93%

Structure (SMILES): Nc1ncnc2c1ncn2CC(O)COc1ccccc1Cl (stereo unspecified)
- level, % of control at 10 mg/kg/day (Rattus norvegicus [1]): 93%

Structure (SMILES): O=c1ccn(CC(O)COc2ccc(Cl)cc2)c(=O)[nH]1 (stereo unspecified)
- level, % of control at 10 mg/kg/day (Rattus norvegicus [1]): 102%

Structure (SMILES): Cc1cn(CC(O)COc2ccc(Cl)cc2)c(=O)[nH]c1=O (stereo unspecified)
- level, % of control at 10 mg/kg/day (Rattus norvegicus [1]): 96%

- inhibition (Rattus norvegicus [4]): 50%
Structure (SMILES): Nc1ncnc2c1ncn2CC(O)COc1ccc(Cl)cc1 (stereo unspecified)
- level, % of control at 50 mg/kg (Rattus norvegicus [2]): 38.5%
- level, % of control at 50 mg/kg (Rattus norvegicus [3]): 29%
- Activity (Rattus norvegicus [5]): Non-toxic
- inhibition (Liver microsome): Active
- level, % of control at 100 mg/kg (Rattus norvegicus [6]): 40.3%
- level, % of control at 10 mg/kg (Rattus norvegicus [7]): 74.9%
- level, % of control at 10 mg/kg (Rattus norvegicus [8]): 36.7%
- level, % of control at 50 mg/kg (Rattus norvegicus [9]): 252%
- level, % of control at 10 mg/kg/day (Rattus norvegicus [1]): 93%
- Activity (Rattus norvegicus [10]): Non-toxic
- level, % of control at 10 mg/kg (Rattus norvegicus [11]): 57.6%
- level, % of control at 100 mg/kg (Rattus norvegicus [12]): 36.7%
- level, % of control at 10 mg/kg (Rattus norvegicus [13]): 73%
- level, % of control at 50 mg/kg (Rattus norvegicus [14]): 33.5%
- level, % of control at 100 mg/kg (Rattus norvegicus [15]): 31.8%
- level, % of control at 100 mg/kg (Rattus norvegicus [16]): 345%

Structure (SMILES): CC(C)(C)c1ccc(OCC(O)Cn2cnc3c(N)ncnc32)cc1 (stereo unspecified)
- level, % of control at 10 mg/kg/day (Rattus norvegicus [1]): 110%

Structure (SMILES): Cc1ccc(OCC(O)Cn2ccc(=O)[nH]c2=O)cc1 (stereo unspecified)
- level, % of control at 10 mg/kg/day (Rattus norvegicus [1]): 89%

Structure (SMILES): Nc1ncnc2c1ncn2CC(O)CSc1ccc(Cl)cc1 (stereo unspecified)
- level, % of control at 10 mg/kg/day (Rattus norvegicus [1]): 79%

Structure (SMILES): CC(=O)c1ccc(OCC(O)Cn2cnc3c(N)ncnc32)cc1 (stereo unspecified)
- level, % of control at 10 mg/kg/day (Rattus norvegicus [1]): 99%

Structure (SMILES): Nc1ncnc2c1ncn2CC(O)COc1cccc(Cl)c1 (stereo unspecified)
- level, % of control at 10 mg/kg/day (Rattus norvegicus [1]): 97%

Structure (SMILES): COc1ccc(OCC(O)Cn2ccc(=O)[nH]c2=O)cc1 (stereo unspecified)
- level, % of control at 10 mg/kg/day (Rattus norvegicus [1]): 93%

Structure (SMILES): Nc1ncnc2c1ncn2CC(O)COc1ccc(F)cc1 (stereo unspecified)
- level, % of control at 10 mg/kg/day (Rattus norvegicus [1]): 86%

Structure (SMILES): Nc1ncnc2c1ncn2CC(O)COc1ccc(C(=O)c2ccccc2)cc1 (stereo unspecified)
- level, % of control at 10 mg/kg/day (Rattus norvegicus [1]): 118%
